Published values of several laboratories.
Target: Ephrin type-B receptor 1 (EPHB1, Homo sapiens, UniProt P54762)
One construct used (P54762 18-984): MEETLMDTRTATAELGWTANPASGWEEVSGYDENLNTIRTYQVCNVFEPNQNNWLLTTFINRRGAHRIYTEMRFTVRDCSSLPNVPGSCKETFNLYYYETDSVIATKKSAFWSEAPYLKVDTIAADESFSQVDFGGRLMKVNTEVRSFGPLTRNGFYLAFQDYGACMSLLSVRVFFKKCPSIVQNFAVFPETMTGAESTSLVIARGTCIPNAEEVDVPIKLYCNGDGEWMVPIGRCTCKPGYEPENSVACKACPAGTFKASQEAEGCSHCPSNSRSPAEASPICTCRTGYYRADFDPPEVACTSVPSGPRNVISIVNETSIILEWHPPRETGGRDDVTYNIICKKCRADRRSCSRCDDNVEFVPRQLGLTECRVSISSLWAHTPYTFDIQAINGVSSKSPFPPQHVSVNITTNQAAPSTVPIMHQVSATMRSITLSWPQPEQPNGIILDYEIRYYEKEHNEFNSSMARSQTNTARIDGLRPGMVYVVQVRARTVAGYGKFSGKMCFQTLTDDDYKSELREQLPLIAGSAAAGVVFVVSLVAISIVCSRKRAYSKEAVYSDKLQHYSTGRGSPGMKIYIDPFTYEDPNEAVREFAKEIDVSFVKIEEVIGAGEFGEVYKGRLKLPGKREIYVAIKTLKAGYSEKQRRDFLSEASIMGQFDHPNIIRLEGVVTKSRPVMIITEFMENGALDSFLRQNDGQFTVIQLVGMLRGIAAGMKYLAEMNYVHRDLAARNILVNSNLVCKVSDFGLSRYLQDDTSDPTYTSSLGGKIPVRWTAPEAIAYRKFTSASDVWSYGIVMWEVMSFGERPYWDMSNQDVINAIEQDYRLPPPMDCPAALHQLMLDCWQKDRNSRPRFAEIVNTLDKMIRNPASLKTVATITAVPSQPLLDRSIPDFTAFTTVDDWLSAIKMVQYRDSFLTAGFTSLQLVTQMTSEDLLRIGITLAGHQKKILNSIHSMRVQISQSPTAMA

CO[C@@H](C)c1c(Nc2ccc([C@H](N(C)C(=O)C3CCS(=O)(=O)CC3)C(F)(F)F)cc2)cnc2cc(Cl)nn12
remaining binding (cell-free assay, competition with immobilised ligand; 1 µM): 86%

O=C(c1ccc(Nc2ncc(Cl)c(-c3cc4ccccc4s3)n2)cc1)N1CCC(N2CCCC2)CC1
remaining binding (binding, competition with immobilised ligand; 1 µM): 33%

CN(CCCC(F)(F)F)c1nccc(-c2cnn3ncccc23)n1
remaining binding (binding; 1 µM): 91%

COc1ncc2cc3ccccc3nc2c1C#N
remaining binding (cell-free assay, competition with immobilised ligand; 5 µM): 91%

CN(C)c1ncc(F)c(-c2cnn3ncccc23)n1
remaining binding (binding; 1 µM): 100%

O=C(NCC1CCOCC1)c1n[nH]cc1NC(=O)c1c(F)cccc1F
remaining binding (binding, competition with immobilised ligand; 1 µM): 100%

O=C(c1ccc(Nc2ncc(Cl)c(-c3ccc(Cl)s3)n2)cc1)N1CCC(N2CCCC2)CC1
remaining binding (binding, competition with immobilised ligand; 1 µM): 30%

N[C@@H]1CCN(c2nccc(-c3cnn4ncccc34)n2)C1
remaining binding (binding; 1 µM): 96%

CCN1CCN(Cc2ccc(C(=O)Nc3ccc(C)c(Oc4ccc5c(c4)CC(=O)N5)c3)cc2C(F)(F)F)CC1
remaining binding (binding, competition with immobilised ligand; 1 µM): 100%

O=C(c1ccc(Nc2nccc(-c3cc4ccccc4s3)n2)cc1)N1CCC(N2CCCC2)CC1
remaining binding (binding, competition with immobilised ligand; 1 µM): 47%

Nc1ncc2c(n1)-c1c([nH]c3ccc(C#CC4CC4)cc13)CCCC2
remaining binding (binding, competition with immobilised ligand; 1 µM): 92%

c1ccc(N2CCN(Cc3nc4ccccc4[nH]3)CC2)nc1
remaining binding (cell-free assay, competition with immobilised ligand; 1 µM): 100%

C[C@@H]1CCN(c2nccc(-c3cnn4ncccc34)n2)C1
remaining binding (binding; 1 µM): 97%

O=C(N[C@H]1CCCCC/C=C\C2C[C@@]2(C(=O)O)NC(=O)[C@@H]2C[C@@H](Oc3ccncc3)CN2C1=O)OC1CCCC1 (stereo partly drawn)
remaining binding (cell-free assay, competition with immobilised ligand; 1 µM): 100%

COc1cnc(Nc2cccc(S(N)(=O)=O)c2)nc1N1CCN(c2ccccc2)C(=O)C1
remaining binding (binding, competition with immobilised ligand; 1 µM): 100%

O=c1nc(-c2ccccn2)sc2ccccc12
remaining binding (cell-free assay, competition with immobilised ligand; 1 µM): 88%

C[C@@H](c1ccc(-n2cnc3c(N)ncnc32)cc1)N1CCc2nn(C)c(Cc3ccccc3)c2C1=O
remaining binding (binding, competition with immobilised ligand; 0.1 µM): 70%

CCS(=O)(=O)c1cc2cc(C[C@](O)(CC(C)(C)c3ccc(F)cc3C(N)=O)C(F)(F)F)[nH]c2cn1
remaining binding (cell-free assay, competition with immobilised ligand; 1 µM): 86%

Cc1cnn2ncc(-c3ccnc(N(C)C)n3)c2c1
remaining binding (binding; 1 µM): 100%

CC(C)(O)c1cncc(-c2nc3ccc(F)cc3n2C2CC2)c1
remaining binding (cell-free assay, competition with immobilised ligand; 1 µM): 100%

CN(c1nccc(-c2cnn3ncccc23)n1)C1CC1
remaining binding (binding; 1 µM): 100%
